Experimental data published in ChEMBL document CHEMBL1921722, “In vitro and in vivo evaluation of select kahalalide F analogs with antitumor and antifungal activities” (Bioorg Med Chem, 2011).
Values after ≈ are worked out from the molar mass of the structure shown.

What was measured:
RXF 393 [1] = test: Cytotoxicity against human RXF393 cells assessed as cell growth at 800 nM by sulforhodamine B assay relative to control; format: functional; conditions: read-out: Activity
TK-10 = test: Cytotoxicity against human TK10 cells assessed as cell growth at 80 nM by sulforhodamine B assay relative to control; format: functional; conditions: read-out: Activity
NCI-H460 = test: Cytotoxicity against human NCI-H460 cells assessed as cell growth at 8 uM by sulforhodamine B assay relative to control; format: functional; conditions: read-out: Activity
UACC-257 [2] = test: Cytotoxicity against human UACC257 cells assessed as cell growth at 8 uM by sulforhodamine B assay relative to control; format: functional; conditions: read-out: Activity
A549 = test: Cytotoxicity against human A549 cells by sulforhodamine B assay; format: functional
Outline: (§1)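 Run at NCI in the DTP 60-cell-line human tumor panel by standard procedure. Compounds were first screened at a single concentration, then tested at five tenfold-spaced concentrations. GI50 is the concentration reducing treated-cell growth to half that of untreated controls; TGI is the concentration completely halting growth.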

MCF7 = test: Cytotoxicity against human MCF7 cells assessed as cell growth at 8 uM by sulforhodamine B assay relative to control; format: functional; conditions: read-out: Activity
SNB-19 = test: Cytotoxicity against human SNB19 cells assessed as cell growth at 80 nM by sulforhodamine B assay relative to control; format: functional; conditions: read-out: Activity
ACHN = test: Cytotoxicity against human ACHN cells assessed as cell growth at 80 uM by sulforhodamine B assay relative to control; format: functional; conditions: read-out: Activity; outline: as §1
Aspergillus fumigatus = test: Antimicrobial activity against Aspergillus fumigatus ATCC 90906 by CLSI method; format: functional, organism-based
M14 [3] = test: Cytotoxicity against human M14 cells assessed as cell growth at 8 uM by sulforhodamine B assay relative to control; format: functional; conditions: read-out: Activity
M14 [4] = test: Cytotoxicity against human M14 cells assessed as cell growth at 80 uM by sulforhodamine B assay relative to control; format: functional; conditions: read-out: Activity
SNB-75 = test: Cytotoxicity against human SNB75 cells assessed as cell growth at 8 nM by sulforhodamine B assay relative to control; format: functional; conditions: read-out: Activity
SK-MEL-28 [5] = test: Cytotoxicity against human SK-MEL-28 cells by sulforhodamine B assay; format: functional
Outline: (§2)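 NCI Developmental Therapeutics Program 60-cell-line human tumor panel screen, run at NCI. A single-concentration pre-screen was followed by a five-concentration dose-response in 10-fold steps. GI50 is the concentration that reduces growth of treated cells to half that of untreated control cells. TGI is the concentration that completely halts growth.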

RPMI-8226 [6] = test: Cytotoxicity against human RPMI8226 cells assessed as cell growth at 80 uM by sulforhodamine B assay relative to control; format: functional; conditions: read-out: Activity
OVCAR-8 = test: Cytotoxicity against human OVCAR8 cells assessed as cell growth at 80 nM by sulforhodamine B assay relative to control; format: functional; conditions: read-out: Activity
OVCAR-5 [7] = test: Cytotoxicity against human OVCAR5 cells assessed as cell growth at 80 nM by sulforhodamine B assay relative to control; format: functional; conditions: read-out: Activity
SK-MEL-28 [8] = test: Cytotoxicity against human SK-MEL-28 cells assessed as cell growth at 8 uM by sulforhodamine B assay relative to control; format: functional; conditions: read-out: Activity
RXF 393 [9] = test: Cytotoxicity against human RXF393 cells assessed as cell growth at 8 uM by sulforhodamine B assay relative to control; format: functional; conditions: read-out: Activity
KM12 [10] = test: Cytotoxicity against human KM12 cells by sulforhodamine B assay; format: functional; outline: as §2
KM12 [11] = test: Cytotoxicity against human KM12 cells assessed as cell growth at 80 uM by sulforhodamine B assay relative to control; format: functional; conditions: read-out: Activity
OVCAR-5 [12] = test: Cytotoxicity against human OVCAR5 cells assessed as cell growth at 8 nM by sulforhodamine B assay relative to control; format: functional; conditions: read-out: Activity
OVCAR-3 = test: Cytotoxicity against human OVCAR3 cells assessed as cell growth at 8 nM by sulforhodamine B assay relative to control; format: functional; conditions: read-out: Activity
SN12C = test: Cytotoxicity against human SN12C cells assessed as cell growth at 800 nM by sulforhodamine B assay relative to control; format: functional; conditions: read-out: Activity
K562 = test: Cytotoxicity against human K562 cells assessed as cell growth at 8 nM by sulforhodamine B assay relative to control; format: functional; conditions: read-out: Activity
NCI-H322M = test: Cytotoxicity against human NCI-H322M cells assessed as cell growth at 8 nM by sulforhodamine B assay relative to control; format: functional; conditions: read-out: Activity
SF-295 [13] = test: Cytotoxicity against human SF295 cells assessed as cell growth at 80 uM by sulforhodamine B assay relative to control; format: functional; conditions: read-out: Activity
U-251 = test: Cytotoxicity against human U251 cells assessed as cell growth at 800 nM by sulforhodamine B assay relative to control; format: functional; conditions: read-out: Activity
NCI-H226 [14] = test: Cytotoxicity against human NCI-H226 cells assessed as cell growth at 800 nM by sulforhodamine B assay relative to control; format: functional; conditions: read-out: Activity
HL-60(TB) = test: Cytotoxicity against human HL-60(TB) cells assessed as cell growth at 8 uM by sulforhodamine B assay relative to control; format: functional; conditions: read-out: Activity
NCI-H522 = test: Cytotoxicity against human NCI-H522 cells assessed as cell growth at 800 nM by sulforhodamine B assay relative to control; format: functional; conditions: read-out: Activity
RPMI-8226 [15] = test: Cytotoxicity against human RPMI8226 cells assessed as cell growth at 8 uM by sulforhodamine B assay relative to control; format: functional; conditions: read-out: Activity
MDA-MB-231 = test: Cytotoxicity against human MDA-MB-231 cells assessed as cell growth at 8 uM by sulforhodamine B assay relative to control; format: functional; conditions: read-out: Activity
LOX IMVI [16] = test: Cytotoxicity against human LOXIMVI cells assessed as cell growth at 8 nM by sulforhodamine B assay relative to control; format: functional; conditions: read-out: Activity
LOX IMVI [17] = test: Cytotoxicity against human LOXIMVI cells assessed as cell growth at 800 nM by sulforhodamine B assay relative to control; format: functional; conditions: read-out: Activity
MOLT-4 = test: Cytotoxicity against human MOLT4 cells assessed as cell growth at 800 nM by sulforhodamine B assay relative to control; format: functional; conditions: read-out: Activity
BT-549 = test: Cytotoxicity against human BT549 cells assessed as cell growth at 8 nM by sulforhodamine B assay relative to control; format: functional; conditions: read-out: Activity; outline: as §1
786-0 [18] = test: Cytotoxicity against human 786-0 cells assessed as cell growth at 8 uM by sulforhodamine B assay relative to control; format: functional; conditions: read-out: Activity; outline: as §1
SF-295 [19] = test: Cytotoxicity against human SF295 cells assessed as cell growth at 8 uM by sulforhodamine B assay relative to control; format: functional; conditions: read-out: Activity
NCI-H226 [20] = test: Cytotoxicity against human NCI-H226 cells assessed as cell growth at 8 uM by sulforhodamine B assay relative to control; format: functional; conditions: read-out: Activity
NCI-H226 [21] = test: Cytotoxicity against human NCI-H226 cells assessed as cell growth at 80 nM by sulforhodamine B assay relative to control; format: functional; conditions: read-out: Activity
SF-539 = test: Cytotoxicity against human SF539 cells assessed as cell growth at 80 uM by sulforhodamine B assay relative to control; format: functional; conditions: read-out: Activity
786-0 [22] = test: Cytotoxicity against human 786-0 cells assessed as cell growth at 8 nM by sulforhodamine B assay relative to control; format: functional; conditions: read-out: Activity; outline: as §1
UACC-257 [23] = test: Cytotoxicity against human UACC257 cells assessed as cell growth at 80 uM by sulforhodamine B assay relative to control; format: functional; conditions: read-out: Activity

## C/C=C1\NC(=O)[C@H](Cc2ccccc2)NC(=O)[C@@H](C(C)C)NC(=O)[C@@H]([C@@H](C)CC)NC(=O)[C@H](NC(=O)[C@H](NC(=O)[C@H](CCCNCc2ccc(F)c(C)c2)NC(=O)[C@H]2CCCN2C(=O)[C@H](NC(=O)[C@@H](NC(=O)[C@@H](NC(=O)[C@H](NC(=O)CCCC(C)C)C(C)C)[C@@H](C)O)C(C)C)C(C)C)[C@@H](C)CC)[C@@H](C)OC(=O)[C@H](C(C)C)NC1=O
RXF 393 [1]
  growth at 0.8 µM: 88%
TK-10
  growth at 0.08 µM: 105%
NCI-H460
  growth at 8 µM: -71%
UACC-257 [2]
  growth at 8 µM: -78%
A549; read-out: GI50
  GI50: 167 nM
A549; read-out: pGI50 (converted)
  GI50: 166 nM
MCF7
  growth at 8 µM: -53%
SNB-19
  growth at 0.08 µM: 96%
ACHN
  growth at 80 µM: -100%
Aspergillus fumigatus
  IC50: 3090 nM
  MFC: 10 µM (≈ 16 µg/mL)
  MIC: 10 µM (≈ 16 µg/mL)
M14 [3]
  growth at 8 µM: -99%
M14 [4]
  growth at 80 µM: -49%
SNB-75
  growth at 0.008 µM: 112%
SK-MEL-28 [5]
  GI50: 1100 nM
RPMI-8226 [6]
  growth at 80 µM: -21%
OVCAR-8
  growth at 0.08 µM: 103%
OVCAR-5 [7]
  growth at 0.08 µM: 96%
SK-MEL-28 [8]
  growth at 8 µM: -83%
RXF 393 [9]
  growth at 8 µM: -61%
KM12 [10]; read-out: GI50
  GI50: 155 nM
KM12 [10]; read-out: TGI
  TGI: 328 nM
KM12 [10]; read-out: pGI50 (converted)
  GI50: 155 nM
KM12 [10]; read-out: pTGI (converted)
  TGI: 331 nM
KM12 [11]
  growth at 80 µM: -36%
OVCAR-5 [12]
  growth at 0.008 µM: 107%
OVCAR-3
  growth at 0.008 µM: 105%
SN12C
  growth at 0.8 µM: 87%
K562
  growth at 0.008 µM: 101%
NCI-H322M
  growth at 0.008 µM: 105%
SF-295 [13]
  growth at 80 µM: -35%
U-251
  growth at 0.8 µM: 27%
NCI-H226 [14]
  growth at 0.8 µM: 98%
HL-60(TB)
  growth at 8 µM: -65%
NCI-H522
  growth at 0.8 µM: 105%
RPMI-8226 [15]
  growth at 8 µM: -64%
MDA-MB-231
  growth at 8 µM: -55%
LOX IMVI [16]
  growth at 0.008 µM: 96%
LOX IMVI [17]
  growth at 0.8 µM: 108%
MOLT-4
  growth at 0.8 µM: 96%
BT-549
  growth at 0.008 µM: 106%
786-0 [18]
  growth at 8 µM: -99%
SF-295 [19]
  growth at 8 µM: -89%
NCI-H226 [20]
  growth at 8 µM: -64%
NCI-H226 [21]
  growth at 0.08 µM: 109%
SF-539
  growth at 80 µM: -62%
786-0 [22]
  growth at 0.008 µM: 103%
UACC-257 [23]
  growth at 80 µM: -70%
